Assay results from PubChem BioAssay.
Active and inactive are the calls of the source.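 The calls were made as follows, unless noted: active = inhibition above 20% together with a positive visual image hit; inconclusive = visual image hit but inhibition not above 20%; inactive = no visual image hit.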

Key:
[1] = inhibitors of TNFa-induced NFkB p65 translocation, primary screen, imaging, HUVEC, MLSMR starter and 10KST1 sets (AID 438); details: HUVEC TNFa-induced p65 nuclear translocation; cell count: measured here: nuclei count (cytotoxicity indicator), at 2.08 µM; inhibition: at 2 µM, stronger effect = higher value, 0% TNFa-plus-vehicle, 100% no-TNFa wells;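 also: compound added about 3h40 before a 20 min TNFalpha stimulation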;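 as to inhibition: signal is the nuclear over cytoplasmic p65 intensity ratio per well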
[2] = inhibitors of E-selectin induction by TNFa, primary screen, imaging, HUVEC, immunofluorescence, MLSMR starter and 10KST1 sets (AID 487;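 active = visually confirmed hit in the image check and inhibition above 20%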;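 as to inhibition: signal is fraction of cell area covered by stained E-selectin grains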;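 as to nuclei count: 100% = median nuclei count of all wells on the same plate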); details: HUVEC TNFalpha-induced E-selectin immunofluorescence imaging, at 2 µM; inhibition: stronger effect = higher value; nuclei count: measured here: cell number, toxicity
[3] = DUSP6 inhibitors restoring Erk phosphorylation by chemical complementation, primary imaging in DUSP6-transfected HeLa (AID 609;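 active = compounds giving at least 50% inhibition in the cell-based MKP-3 phosphatase rescue imaging test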;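 as to inhibition: phospho-Erk level distribution per well compared with pooled transfected vehicle control wells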); details: HeLa MKP-3 transfected, phospho-Erk imaging KS statistic, at 10 µM, cells stimulated with TPA for 15 min
[4] = target: Dual specificity protein phosphatase 6 (Homo sapiens) (UniProt Q16828); experiment: as above; details: HeLa MKP-3 transfected, phospho-Erk imaging KS statistic; at 10 µM; stronger effect = higher value; cells stimulated with TPA for 15 min
Sequence of Dual specificity protein phosphatase 6 (Homo sapiens) (Q16828 whole entry, looked up): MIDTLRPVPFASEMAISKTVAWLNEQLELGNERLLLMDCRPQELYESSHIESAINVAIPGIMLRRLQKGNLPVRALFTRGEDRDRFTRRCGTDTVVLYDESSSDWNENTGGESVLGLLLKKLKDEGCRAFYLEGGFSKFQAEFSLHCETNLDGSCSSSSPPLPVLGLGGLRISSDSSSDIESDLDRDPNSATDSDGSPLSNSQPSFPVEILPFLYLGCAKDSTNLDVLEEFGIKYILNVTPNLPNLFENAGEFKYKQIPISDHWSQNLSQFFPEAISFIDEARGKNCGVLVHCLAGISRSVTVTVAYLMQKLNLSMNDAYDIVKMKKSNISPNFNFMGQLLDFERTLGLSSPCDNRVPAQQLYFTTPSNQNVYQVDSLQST

[5] = target: Voltage-gated potassium channel subunit beta-2 (Rattus norvegicus) (UniProt P62483); experiment: KvBeta enzyme negative modulators, primary screen, biochemical, NADPH fluorescence (AID 622;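 active = fluorescence slope higher than the sample average by over 3 SD, cut at about -0.22 in these data, passing the limit was not always enough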;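 also: slope of raw intensity against log time taken from 70 to 1610 s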); details: recombinant KvBeta, 4-cyanobenzaldehyde reduction, at 10 µM, stronger effect = higher value
Sequence of Voltage-gated potassium channel subunit beta-2 (Rattus norvegicus) (P62483 whole entry, looked up): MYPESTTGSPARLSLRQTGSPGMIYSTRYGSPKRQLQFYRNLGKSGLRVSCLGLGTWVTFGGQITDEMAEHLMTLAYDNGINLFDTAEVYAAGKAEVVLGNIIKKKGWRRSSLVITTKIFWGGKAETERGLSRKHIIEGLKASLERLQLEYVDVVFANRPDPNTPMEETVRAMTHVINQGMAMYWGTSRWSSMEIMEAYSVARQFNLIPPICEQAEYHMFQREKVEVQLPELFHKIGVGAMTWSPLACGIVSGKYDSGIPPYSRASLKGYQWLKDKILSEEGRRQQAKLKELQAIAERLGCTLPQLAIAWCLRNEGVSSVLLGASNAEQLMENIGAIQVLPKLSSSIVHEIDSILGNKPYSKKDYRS

[6] = target: Voltage-gated potassium channel subunit beta-2 (Rattus norvegicus) (UniProt P62483); experiment: KvBeta positive modulators, primary screen, biochemical, NADPH fluorescence (AID 623;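 active = NADPH fluorescence slope more negative than the mean of all samples by about 3 SD, 99.7% confidence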;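 also: fluorescence intensity change per second fitted from 20 to 320 s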); details: Recombinant KvBeta, NADPH fluorescence decrease slope, 10 min; at 10 µM; stronger effect = lower value
[7] = target: Muscarinic acetylcholine receptor M4 (Homo sapiens) (UniProt P08173); experiment: compounds altering M4/GIRK thallium flux, either direction, primary screen, M4 allosteric agonist project, cell-based, HEK293 M4/GIRK, BTC-AM (AID 625;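 active = fluorescence slope after compound addition differing from the mean of all tested samples at 99.7% confidence, mostly higher but some lower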;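 also: thallium influx through GIRK channels coupled to M4 in HEK293 cells with BTC-AM dye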); details: at 10 µM, actives lie on both sides
Sequence of Muscarinic acetylcholine receptor M4 (Homo sapiens) (P08173 whole entry, looked up): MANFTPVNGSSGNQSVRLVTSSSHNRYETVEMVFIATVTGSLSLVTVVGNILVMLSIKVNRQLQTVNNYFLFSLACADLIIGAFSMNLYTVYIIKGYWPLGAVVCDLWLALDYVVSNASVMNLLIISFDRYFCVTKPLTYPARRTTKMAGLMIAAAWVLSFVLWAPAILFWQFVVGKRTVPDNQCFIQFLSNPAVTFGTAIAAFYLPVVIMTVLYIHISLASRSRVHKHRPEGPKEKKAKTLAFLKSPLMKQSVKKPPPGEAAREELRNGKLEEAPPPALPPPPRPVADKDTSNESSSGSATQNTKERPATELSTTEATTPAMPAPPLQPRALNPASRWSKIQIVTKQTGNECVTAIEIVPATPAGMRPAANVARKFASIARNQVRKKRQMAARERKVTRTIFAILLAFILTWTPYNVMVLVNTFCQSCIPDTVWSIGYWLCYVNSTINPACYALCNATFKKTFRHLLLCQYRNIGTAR
Summary of the method: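 assay system = HEK293 cells with M4 receptor and GIRK channels | medium = pH 7.3 thallium assay buffer | doses = 10 µM final, single point | timing = cells overnight at 37 °C, BTC-AM loading 1 h, reads 2 min total | signal = BTC-AM fluorescence, 1 Hz kinetic reads | read-out = post-addition slope, 15–24 s, of baseline-normalized fluorescence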

[8] = inhibitors of larval lipid processing in zebrafish, primary screen, whole organism, PED6 fluorescence, gall bladder and intestine (AID 686;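 active = a full or partial loss of lipid-probe fluorescence in the fish gall bladder, intestine or both, judged by eye; inactive = no fluorescence loss, or compound toxic to the fish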;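 also: larvae 5 to 7 days old with five fish per well; signal comes from phospholipase A2 cleavage of quenched PED6 carried via bile; overnight exposure to compound and PED6 before scoring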); details: Zebrafish larvae PED6 lipid processing, fluorescence scoring; screened at 20 µM (by protocol)
Summary of the method: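 Also added: quenched phospholipase substrate PED6, 100 nM final, ingested by larvae; System: zebrafish larvae, 5-7 d; Quantity: 5 larvae per well; Compound: 20 µM single dose; Schedule: overnight compound and PED6 incubation; Read-out: visual per-well fluorescence inhibition score; Measured by: By-eye fluorescence microscopy; Medium: E3.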

[9] = inhibitors of Chlamydomonas gravitaxis, primary screen, whole organism, Chlamydomonas reinhardtii, WT vs cilia-less mutant, absorbance, 96-well (AID 463189;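 active = inhibition at or above 50% relative to wild type and mutant plate controls; inactive = inhibition below 50%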;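 also: 0% = wild type cc124 cells in DMSO and 100% = ciliumless bld1 mutant cells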); details: OD600 absorbance, 2 days, at 10 µM, stronger effect = higher value
[10] = measured here: cell density z-score
[11] = measured here: nuclear c-Myc green intensity z-score
[12] = measured here: nuclear pErk red intensity z-score, stronger effect = higher value

Compound	cell count [1]	inhibition [1]	inhibition [2]	nuclei count [2]	z-score [3, 10]	z-score [3, 11]	z-score [3, 12]	inhibition [4]	fluorescence slope [5]	NADPH fluorescence slope [6]	fluorescence slope [7]	outcome [8]	inhibition [9]
Cn1c(Cl)nc2c1c(=O)n(Cc1cccc(Br)c1)c(=O)n2C	691	-8.5% (inactive)	-97.4% (inactive)	169%	-1.75	0.296	0.815	3.97% (inactive)	-0.507 (inactive)	-1.8e-05 (inactive)	0.00593 (inactive)	inactive	-10.8% (inactive)
COc1ccc(OC)c(C2C(C(=O)c3sc(C)nc3C)=C(O)C(=O)N2CCN2CCOCC2)c1 (configuration not stated)	369	2.2% (inactive)	35.1% (inactive)	148%	-0.927	-0.477	2.22	-4.78% (inactive)	-0.46 (inactive)	-0.000134 (inactive)	0.00498 (inactive)	inactive	14.2% (inactive)
Cc1cc(Nc2ccc3ccccc3c2)n2ncnc2n1	503	-0.6% (inactive)	56.4% (inactive)	146%	-0.633	0.516	-1.5	3.97% (inactive)	-0.414 (inactive)	-4.4e-05 (inactive)	0.00533 (inactive)	inactive	-3.1% (inactive)
Cn1c(=O)n(CC(=O)Nc2ccccc2)c2ccccc21	382	-4.5% (inactive)	-15.2% (inactive)	152%	-0.194	0.676	-0.438	22.3% (inactive)	-0.453 (inactive)	-0.000119 (inactive)	0.0039 (inactive)	inactive	-5.61% (inactive)
Clc1ccc(-n2ncc3c(N4CCCC4)ncnc32)cc1	589	-9.4% (inactive)	-131% (inactive)	94.9%	-3.24	1.27	1.5	7.42% (inactive)	-0.411 (inactive)	-5e-05 (inactive)	0.00915 (inactive)	inactive	134% (active)
COCCNc1oc(-c2ccc(F)cc2)nc1C#N	631	-8.1% (inactive)	-48.8% (inactive)	162%	1.98	-0.407	1.1	24% (inactive)	-0.446 (inactive)	-6.5e-05 (inactive)	0.00617 (inactive)	inactive	-8.51% (inactive)
CC(C)(C)NC(=O)/C=N/O	637	-13.4% (inactive)	-71.6% (inactive)	166%	-0.0727	-0.26	0.222	1.63% (inactive)	-0.466 (inactive)	-3.8e-05 (inactive)	0.00655 (inactive)	inactive	25.5% (inactive)
N#Cc1nc(-c2ccc(F)cc2)oc1N1CCCC1	706	-7.6% (inactive)	24.6% (inactive)	148%	1.01	1.06	0.859	9.07% (inactive)	-0.348 (inactive)	-9.4e-06 (inactive)	0.0076 (inactive)	inactive	-3.17% (inactive)
O=C(CN1CCc2[nH]c3ccccc3c2C1)N1CCCCC1	538	3.2% (inactive)	-91.5% (inactive)	124%	-1.09	-0.293	-0.987	3.42% (inactive)	-0.446 (inactive)	-8.6e-05 (inactive)	0.00512 (inactive)	inactive	-5.72% (inactive)
CN(C)CCCOC(=O)c1ccc(Cl)cc1Cl	542	0% (inactive)	-26.6% (inactive)	126%	-3.39	0.341	0.409	-2.59% (inactive)	-0.49 (inactive)	-0.0001 (inactive)	0.00455 (inactive)	inactive	121% (active)
O=C(c1ccccc1)c1cc(-c2ccccc2)on1	589	-3.4% (inactive)	-39.7% (inactive)	118%	-0.313	-0.603	0.519	-13.3% (inactive)	-0.41 (inactive)	-7.5e-05 (inactive)	0.00548 (inactive)	inactive	-6.04% (inactive)
Cc1cc(SCCC(=O)O)nc2ccccc12	685	-18.8% (inactive)	-36.7% (inactive)	201%	-0.264	0.626	0.219	5.95% (inactive)	-0.488 (inactive)	-4.8e-05 (inactive)	0.00621 (inactive)	inactive	-15.2% (inactive)
C=CCN1C(=O)CC(C(=O)NC)SC1=Nc1ccc(C(=O)OCC)cc1 (configuration not stated)	634	12.2% (inactive)	-19.2% (inactive)	105%	-0.632	0.636	-0.397	-2.09% (inactive)	-0.407 (inactive)	-5.9e-05 (inactive)	0.00387 (inactive)	inactive	6.38% (inactive)
Cc1cc(C)c(C#N)c(OCC(=O)c2ccccc2)n1	450	-5.3% (inactive)	-69% (inactive)	156%	-0.815	1.05	0.134	-3.95% (inactive)	-0.405 (inactive)	-3.4e-05 (inactive)	0.00481 (inactive)	inactive	-6.74% (inactive)
